# Entries after “also recorded” stand apart in the source; their conditions may differ. Where two headings read alike, the source gives them in different places.
# Assays:
# [1] = cited from earlier work
# [2] = PD assessments with CNS scales; format: in vivo, human
# [3] = 2 weeks, up to 1,000 mg/kg/day; cited from earlier work
# [4] = Multiple ascending dose; format: in vivo, human; settings: for CSF KM-819 concentration: day 7, 1 hour postdose
# How it was run: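 Plasma was sampled on day 1 predose and at 0.25–12 h, on days 2–6 predose, and on day 7 predose and at 0.25–24 h. CSF was taken by lumbar puncture on day 1 predose and on day 7, 1 h after the last dose. Plasma was measured by UPLC-MS/MS with a deuterated internal standard, linear over 2–20,000 ng/mL (LOQ 2 ng/mL). Parameters came from non-compartmental analysis. Accumulation index = day 7 AUCtau and Cmax,ss over day 1 AUC0–24 and Cmax.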
# [5] = SAD study, safety and tolerability; format: in vivo, human
# How it was run: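 SAD cohorts were 6 active and 2 placebo healthy males given a single oral dose, with 2 sentinel subjects dosed at least 24 h before the rest. Confinement ran day −1 to day 3, with outpatient visits on days 4 and 7 and follow-up on day 14. Safety covered vital signs, clinical labs, 12-lead ECG, physical exams, and reported or observed AEs, coded with MedDRA 19.1. Counts are subjects with AEs, % of the safety population. Placebo subjects were pooled.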
compound,measurement,setting,value
Cc1nn(Cc2ccc(Br)cc2)c(C)c1NC(=O)CSc1ccccc1 [KM-819],no observed adverse effect level (NOAEL),[1]; 4-week rat toxicology study,500 mg/kg/day
same,adverse effects after repeated administration,"[1]; 4 weeks, up to 500 mg/kg/day",did not show adverse effects
same,Bond and Lader VAS,[2]; SAD and MAD,No signs of KM-819 treatment-related effects
same,C-SSRS,[2]; SAD and MAD,no apparent treatment or cohort differences
same,K-WAIS-IV,[2]; SAD and MAD,no clear treatments differences
same,POMS,[2]; SAD and MAD,no apparent treatment or cohort differences
same,effects on the estimated pharmacodynamic variables,[2]; whole study,No clear treatment-related effects
same,adverse effects after repeated administration,[3],did not show adverse effects
same,"AUC0–24, geometric mean (CV%)","[4]; 30 mg QD, day 1, young","1,761 (21.3) ng·h/mL"
same,"Cmax, geometric mean (CV%)","[4]; 30 mg QD, day 1, young",512.0 (30.9) ng/mL
same,"Tmax, median (min–max)","[4]; 30 mg QD, day 1, young",2.00 (1.00–6.00) h
same,CSF KM-819 concentration,[4]; 30 mg QD,no CSF KM-819 concentrations were measurable
same,"AUCtau, geometric mean (CV%)","[4]; 30 mg QD, day 7, young","1,572 (24.8) ng·h/mL"
same,"Cmax,ss, geometric mean (CV%)","[4]; 30 mg QD, day 7, young",418.5 (51.7) ng/mL
same,"Tmax,ss, median (min–max)","[4]; 30 mg QD, day 7, young",2.00 (1.00–6.00) h
same,"AUC0–24, geometric mean (CV%)","[4]; 100 mg QD, day 1, young","3,735 (38.5) ng·h/mL"
same,"Cmax, geometric mean (CV%)","[4]; 100 mg QD, day 1, young","1,009 (33.0) ng/mL"
same,"Tmax, median (min–max)","[4]; 100 mg QD, day 1, young",2.00 (1.00–4.00) h
same,mean CSF/Cmax ratio,"[4]; 100 mg QD, day 7, CSF 1 hour postdose",0.067%
same,"AUCtau, geometric mean (CV%)","[4]; 100 mg QD, day 7, young","3,477 (17.9) ng·h/mL"
same,"Cmax,ss, geometric mean (CV%)","[4]; 100 mg QD, day 7, young","1,012 (39.5) ng/mL"
same,"Cmin,ss, geometric mean (CV%)","[4]; 100 mg QD, day 7, young",9.983 (31.1) ng/mL
same,"Tmax,ss, median (min–max)","[4]; 100 mg QD, day 7, young",3.00 (1.00–4.00) h
same,"Cmax,ss in elderly relative to young","[4]; 200 mg QD for 7 days, day 7",191%
same,plasma exposure (AUCtau) in elderly relative to young,"[4]; 200 mg QD for 7 days, day 7",102%
same,"AUC0–24, geometric mean (CV%)","[4]; 200 mg QD, day 1, elderly","17,590 (53.3) ng·h/mL"
same,"Cmax, geometric mean (CV%)","[4]; 200 mg QD, day 1, elderly","3,542 (76.4) ng/mL"
same,"Tmax, median (min–max)","[4]; 200 mg QD, day 1, elderly",2.00 (1.00–6.00) h
same,"AUC0–24, geometric mean (CV%)","[4]; 200 mg QD, day 1, young","6,485 (62.2) ng·h/mL"
same,"Cmax, geometric mean (CV%)","[4]; 200 mg QD, day 1, young","1,465 (77.2) ng/mL"
same,"Tmax, median (min–max)","[4]; 200 mg QD, day 1, young",3.00 (2.00–6.00) h
same,mean CSF/Cmax ratio,"[4]; 200 mg QD, day 7, CSF 1 hour postdose, elderly",0.032%
same,mean CSF/Cmax ratio,"[4]; 200 mg QD, day 7, CSF 1 hour postdose, young",0.074%
same,"AUCtau, geometric mean (CV%)","[4]; 200 mg QD, day 7, elderly","16,250 (34.1) ng·h/mL"
same,"Cmax,ss, geometric mean (CV%)","[4]; 200 mg QD, day 7, elderly","3,231 (52.5) ng/mL"
same,"Cmin,ss, geometric mean (CV%)","[4]; 200 mg QD, day 7, elderly",44.82 (48.3) ng/mL
same,"Tmax,ss, median (min–max)","[4]; 200 mg QD, day 7, elderly",2.00 (1.00–4.00) h
same,"AUCtau, geometric mean (CV%)","[4]; 200 mg QD, day 7, young","8,023 (7.7) ng·h/mL"
same,"Cmax,ss, geometric mean (CV%)","[4]; 200 mg QD, day 7, young","1,111 (64.3) ng/mL"
same,"Cmin,ss, geometric mean (CV%)","[4]; 200 mg QD, day 7, young",32.44 (19.4) ng/mL
same,"Tmax,ss, median (min–max)","[4]; 200 mg QD, day 7, young",4.00 (4.00–4.00) h
same,"AUC0–24, geometric mean (CV%)","[4]; 400 mg QD, day 1, young","11,260 (37.1) ng·h/mL"
same,"Cmax, geometric mean (CV%)","[4]; 400 mg QD, day 1, young","3,163 (50.7) ng/mL"
same,"Tmax, median (min–max)","[4]; 400 mg QD, day 1, young",2.00 (1.00–6.00) h
same,mean CSF/Cmax ratio,"[4]; 400 mg QD, day 7, CSF 1 hour postdose",0.049%
same,"AUCtau, geometric mean (CV%)","[4]; 400 mg QD, day 7, young","19,530 (96.4) ng·h/mL"
same,"Cmax,ss, geometric mean (CV%)","[4]; 400 mg QD, day 7, young","3,172 (37.9) ng/mL"
same,"Cmin,ss, geometric mean (CV%)","[4]; 400 mg QD, day 7, young",75.14 (28.4) ng/mL
same,"Tmax,ss, median (min–max)","[4]; 400 mg QD, day 7, young",2.00 (0.50–4.00) h
same,dose proportionality of plasma exposure (AUC) after repeated dosing,"[4]; 30–400 mg QD for 7 days, day 7",approximately dose-proportional; also recorded: dose-proportional increase
same,"variability (CV%) of AUCtau and Cmax,ss",[4]; MAD,up to 96%
same,dose proportionality of AUC and Cmax after a single dose,"[4]; MAD, day 1",less than dose-proportional increase
same,dose proportionality of Cmax after repeated dosing,"[4]; MAD, day 7",less than dose-proportional increase
same,dose proportionality of Cmin after repeated dosing,"[4]; MAD, day 7",slightly more than dose-proportional increase
same,"Estimated mean slope, dose proportionality power model, Cmin,ss","[4]; MAD, day 7, N=21",1.1852
same,mean CSF/Cmax ratio,[4]; each cohort,less than 0.1%
same,time to steady-state (trough) concentrations,"[4]; repeated QD dosing, each group",5 days
same,CSF KM-819 concentration,[4]; ≥100 mg QD,measurable in more than half of the CSF samples
same,serious adverse events (SAEs),[5]; SAD,no serious adverse events
same,bilirubin levels,"[5]; SAD, 10 mg and 30 mg cohorts, day 2, normal on day 7",increasing trend of bilirubin levels
same,"Abdominal discomfort, number of subjects (%)","[5]; single 10 mg, young, N=6",0
same,"Cough, number of subjects (%)","[5]; single 10 mg, young, N=6",0
same,"Eye swelling, number of subjects (%)","[5]; single 10 mg, young, N=6",0
same,"Face injury, number of subjects (%)","[5]; single 10 mg, young, N=6",0
same,"Headache, number of subjects (%)","[5]; single 10 mg, young, N=6",0
same,"Hot flush, number of subjects (%)","[5]; single 10 mg, young, N=6",0
same,"Hyperbilirubinemia, number of subjects (%)","[5]; single 10 mg, young, N=6",2 (33.3)
same,"Hypoesthesia, number of subjects (%)","[5]; single 10 mg, young, N=6",0
same,"Influenza, number of subjects (%)","[5]; single 10 mg, young, N=6",0

# From PMC6445238 (Drug Design, Development and Therapy, 2019)
